From PubChem
CHO parental Ca: signal in parental CHO cells, OX1R antagonist counter-screen | parental CHO-K1, ATP-induced calcium, Fluo-8 fluorescence | inhibition, % at 5.6 µM | 330,000 compounds, 0.63% hits;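 active means inhibition above that plate's mean sample inhibition plus 3 SD, cut at about 26% in these data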;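 further: 0% = ATP-challenged DMSO wells and 100% = DMSO wells without ATP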
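Assay system: parental CHO cells; Read-out basis: percent inhibition of ATP-evoked calcium rise, normalized to controls; Benchmarks: ATP and no-ATP DMSO wells; Compound dosing: single nominal dose of 5.6 µM per compound; Signal: Fluo-8 calcium dye fluorescence; Also added: ATP as calcium-mobilizing challenge; Repeats: singlicate.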
MPTP block: inhibitors of mitochondrial permeability transition pore. isolated mouse mitochondria, Ca2+ swelling absorbance, 30 min. inhibition, % at 10 µM. 360,000 compounds, 1.4% hits;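 active means inhibition of 50% or more, scaled per plate between neutral and stimulator controls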;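 further: 0% = DMSO wells given calcium and 100% = 1 mM EGTA wells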
GPR7 antag: blocks human GPR7 receptor signaling; P48145; GPR7-expressing cells, fluorescence antagonist assay; inhibition, % at 4.4 µM; 290,000 compounds, 1.1% hits; AID 1861; in the data active means inhibition above about 16%, passing the limit was not always enough;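 further: cells stimulated with the agonist NPW; 0% = agonist with vehicle and 100% = vehicle without agonist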
OX1R antag-1: antagonists of human orexin 1 receptor (OX1R); OX1R-expressing cells, FRET antagonist read-out; inhibition, % at 6.6 µM; 330,000 compounds, 1.8% hits; O43613; in the data active means inhibition mostly above about 38%, no sharp cut-off; inactive means mostly below about 40%;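 further: 0% = agonist challenge alone and 100% = reference antagonist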
Target sequence (O43613 whole entry, looked up): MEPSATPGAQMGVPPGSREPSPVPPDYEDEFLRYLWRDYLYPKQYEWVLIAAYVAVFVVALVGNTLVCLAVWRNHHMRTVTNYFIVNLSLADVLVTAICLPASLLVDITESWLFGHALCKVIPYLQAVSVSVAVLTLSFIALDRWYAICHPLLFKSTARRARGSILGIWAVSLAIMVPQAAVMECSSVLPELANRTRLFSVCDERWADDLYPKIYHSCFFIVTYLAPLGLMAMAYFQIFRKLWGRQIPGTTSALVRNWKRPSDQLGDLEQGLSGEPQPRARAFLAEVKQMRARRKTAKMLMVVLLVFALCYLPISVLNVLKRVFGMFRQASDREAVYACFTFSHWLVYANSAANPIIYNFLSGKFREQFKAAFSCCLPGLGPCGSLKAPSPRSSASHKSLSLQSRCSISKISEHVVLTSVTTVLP
OX1R antag-2: antagonists of human orexin 1 receptor; O43613; 330,000 compounds, 0.43% hits; inhibition, % at 5 µM; CHO/OX1R cells, Fluo-8 calcium fluorescence, orexin A;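 active means inhibition above its plate's threshold, mean inhibition of all tested compounds on the plate plus 3 SD, cut at about 37% in these data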;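 further: 0% = orexin A challenge wells and 100% = SB-334867-A antagonist wells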
GPR7 antag cf: confirmation of human GPR7 antagonists; shares compounds with GPR7 antag; GPR7-expressing cells, calcium fluorescence antagonist mode; inhibition, % at 4.4 µM; 2,400 compounds, 52% hits; in the data active means inhibition above about 24%;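 further: stimulated with the GPR7 agonist NPW; 0% = agonist plus vehicle and 100% = vehicle alone without agonist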
MCHR1 antag: MCHR1 (human) antagonism in GPR7 counter-screen; AID 2148; inhibition, % at 4.4 µM; 2,400 compounds, 62% hits; shares compounds with GPR7 antag; MCHR1-expressing cells, fluorescence antagonist assay; in the data active means inhibition above about 22%;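 further: 0% = vehicle with agonist and 100% = vehicle without agonist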
* marks the source's active call; other numbers are inactive results; x = no result given. Compounds with a hit are over-represented: about 3.8% of the library has one in this group of screens.

SMILES | CHO parental Ca | MPTP block | GPR7 antag | OX1R antag-1 | OX1R antag-2 | GPR7 antag cf | MCHR1 antag
Cc1ccc(Cl)cc1N1CCN(C(=O)C2CCC(=O)N(C3CCCCCC3)C2)CC1 (configuration not stated) | -9 | 4 | 26* | 13 | -14 | 37* | 55*
Cc1nnc(SCC(=O)Nc2nc(-c3ccccc3)cs2)n1N | -17 | -2 | 15 | 9 | -1 | x | x
O=C(CCS(=O)(=O)c1ccccc1)Nc1ccc(-c2nc3ccccc3s2)cc1 | -6 | 14 | -17 | 13 | -19 | x | x
Cc1ccc(NC(Cc2cc(C)no2)c2ccccc2)cc1 (configuration not stated) | -15 | 1 | 40* | 19 | -19 | 34* | 12
c1ccc(COc2ccc3nocc3c2)cc1 | -11 | -1 | x | 32 | -4 | x | x
O=C(Nc1ccc(Nc2ccccc2)cc1)c1ccccc1 | -5 | x | x | 4 | 1 | x | x
COc1ccc(OC)c(S(=O)(=O)N2CCC(C(=O)NC3CCCCCC3)CC2)c1 | -13 | 1 | 26* | 6 | -32 | -3 | 12
COc1ccc(C2C(O)C(c3c[nH]c4ccccc34)=NN2C(=O)CCl)cc1 (configuration not stated) | -6 | 0 | 22* | 14 | -2 | 39* | 47*
CCN1C(=O)C(CC(=O)Nc2ccc(F)cc2)N(CCCN2CCN(c3ccc(F)cc3)CC2)C1=S (configuration not stated) | -3 | 3 | 33* | 9 | -7 | 29* | 62*
Cc1cc(C)nc(NS(=O)(=O)c2ccc(NC(=O)C3(c4ccc([N+](=O)[O-])cc4)CCCC3)cc2)n1 | 12 | 1 | 25 | 5 | 17 | x | x
CC(C)Cc1csc(NC(=O)c2ccccc2Cl)c1C(=O)O | 1 | -1 | -7 | 24 | -11 | x | x
COc1cccc(N2CCN(c3ccc([N+](=O)[O-])cn3)CC2)c1 | -3 | 0 | 41* | 11 | -1 | 40* | 72*
Cn1c(Cc2ccccc2)nnc1SCC(=O)NC1CCCC1 | -3 | 0 | 39* | 16 | -13 | -10 | -4
CC1CCCN(S(=O)(=O)c2ccc(S(=O)(=O)NC(C)c3cccs3)cc2)C1 (configuration not stated) | 1 | 1 | 48* | 11 | -9 | 53* | 32*
COc1ccc(CNS(=O)(=O)c2ccc(S(=O)(=O)NC3CC3)cc2)cc1 | -1 | -1 | 27* | 11 | 7 | 4 | 2
C=CCNC(=O)C(=O)NCC1CCCN1S(=O)(=O)c1cccs1 (configuration not stated) | -11 | -1 | x | 2 | -9 | x | x
Cn1cc(S(=O)(=O)N2CCCC2)cc1C(=O)N1CCN(c2ccccc2)CC1 | 2 | -2 | -8 | 12 | -19 | x | x
CC1(C)CC(=O)C(C=NCCCO)=C(O)C1 | 6 | 1 | 27* | 10 | 0 | 8 | -3
CCc1nc2ccc(C(=O)N3CCN(c4ccc([N+](=O)[O-])cc4)CC3)cc2nc1CC | -19 | -2 | 29* | 16 | -33 | 24* | 86*
O=[N+]([O-])c1ccc(N2CCN(c3ccc(F)cc3)CC2)nc1 | 3 | 1 | 47* | 2 | 1 | 45* | 56*
CCOc1ccc(/C=N/NC(=O)c2[nH]c3ccc(C)cc3c2C)cc1 | x | 3 | 14 | x | x | x | x
COc1ccc(CNc2nc3ccccc3n2CCN2CCCCC2)cc1 | -12 | -1 | 4 | 10 | -29 | x | x
COC(=O)C(C(=O)OC)c1ccc(-n2cccc2)cc1 | -4 | 0 | 35* | 26 | -10 | 12 | 9
COC(=O)C(/C=N/OCc1ccc([N+](=O)[O-])cc1)NC(=O)c1cccc(Cl)c1 (configuration not stated) | 11 | 3 | 38* | 17 | 18 | 65* | 50*
CN(C(=O)c1cc([N+](=O)[O-])ccc1N1CCCC1)C1CCCCC1 | -20 | -1 | 34* | 31 | -26 | 29* | 24*
COc1cc(/C=N/N(c2ccccc2)c2ccccc2)ccc1O | -16 | 3 | -34 | 5 | -19 | x | x
Cn1cc([C@]2(O)C(=O)Nc3ccccc32)c2ccccc21 | x | 8 | x | x | x | x | x
